Active and inactive are the calls of the source. The calls are words filed in the database; no cut-off is given here.
Columns and labels:
[1] = tested on: L1210; test: Cytostatic activity against mouse L1210 cells after 48 hrs by MTT assay; format: functional, cell-based; settings: L1210, 48 h
[2] = Cytostatic activity against human Molt4/C8 cells after 72 hrs by MTT assay; format: functional, cell-based; settings: MOLT-4, 72 h
[3] = tested on: CCRF-CEM; test: Cytostatic activity against human CEM cells after 72 hrs by MTT assay; format: functional, cell-based
[4] = tested on: HeLa; test: Cytostatic activity against human HeLa cells after 72 hrs by MTT assay; format: functional, cell-based
In short: (§1)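 Monolayer cells were grown in DMEM with 10% FBS, 2 mM L-glutamine, penicillin and streptomycin at 37 °C under 5% CO2. They were seeded on day 0 at 1 × 10⁴ to 3 × 10⁴ cells/ml and exposed to five 10-fold dilutions (10⁻⁸ to 10⁻⁴ M) for 72 h, with a solvent control. Read-out was MTT. Quadruplicates in three experiments (WI 38: one experiment). IC50 by linear regression of percentage-of-growth.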

[5] = tested on: MIA PaCa-2; test: Cytostatic activity against human MIAPaCa2 cells after 72 hrs by MTT assay; format: functional, cell-based; settings: MIA PaCa-2, 72 h; in short: as §1
[6] = tested on: SW-620; test: Cytostatic activity against human SW620 cells after 72 hrs by MTT assay; format: functional, cell-based; settings: SW-620, 72 h; in short: as §1
[7] = tested on: MCF7; test: Cytostatic activity against human MCF7 cells after 72 hrs by MTT assay; format: functional, cell-based; settings: MCF7, 72 h; in short: as §1
[8] = tested on: NCI-H460; test: Cytostatic activity against human H460 cells after 72 hrs by MTT assay; format: functional, cell-based; settings: NCI-H460, 72 h; in short: as §1
[9] = Cytostatic activity against human WI38 cells after 72 hrs by MTT assay; format: ADME, cell-based; settings: WI-38, 72 h; in short: as §1
[10] = tested on: Human immunodeficiency virus 1; test: Antiviral activity against HIV1 3B infected in human CEM cells assessed as inhibition of virus-induced cytopathicity; format: functional, organism-based; settings: CCRF-CEM
[11] = tested on: Human immunodeficiency virus 2; test: Antiviral activity against HIV2 ROD infected in human CEM cells assessed as inhibition of virus-induced cytopathicity; format: functional, organism-based; settings: CCRF-CEM
[12] = tested on: Human alphaherpesvirus 1; test: Antiviral activity against Herpes simplex virus 1 infected in HEL cells assessed as inhibition of virus-induced cytopathicity; format: functional, organism-based
[13] = tested on: Human alphaherpesvirus 2; test: Antiviral activity against Herpes simplex virus 2 infected in HEL cells assessed as inhibition of virus-induced cytopathicity; format: functional, organism-based
[14] = tested on: Vaccinia virus; test: Antiviral activity against Vaccinia virus infected in HEL cells assessed as inhibition of virus-induced cytopathicity; format: functional, organism-based; settings: Orthopoxvirus vaccinia
In short: (§2)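 Cell cultures were exposed for 2 h to 100 CCID50 of virus, and residual virus was then removed. Infected cells were further incubated with medium containing varying compound concentrations for 3 days at 37 °C. Virus-induced cytopathogenicity was scored microscopically. EC50 is the concentration giving a 50% reduction of cytopathogenicity.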

[15] = tested on: Human alphaherpesvirus 3; test: Antiviral activity against Varicella-Zoster virus infected in HEL cells assessed as inhibition of virus-induced cytopathicity; format: functional, organism-based
[16] = tested on: Cytomegalovirus; test: Antiviral activity against Cytomegalovirus infected in HEL cells assessed as inhibition of virus-induced cytopathicity; format: functional, organism-based
In short: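 Confluent HEL fibroblasts were infected with CMV strains Davis and AD-169 at 100 PFU per well for 2 h, then virus was removed. Graded concentrations were added in duplicate and cultures kept 7 days at 37 °C. Cytopathogenicity was scored microscopically after ethanol fixation and Giemsa staining. EC50 is the 50% reduction.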

[17] = tested on: Vesicular stomatitis virus; test: Antiviral activity against Vesicular stomatitis virus infected in HEL cells assessed as inhibition of virus-induced cytopathicity; format: functional, organism-based; in short: as §2
[18] = tested on: Human respirovirus 3; test: Antiviral activity against Parainfluenza-3 virus infected in african green monkey Vero cells assessed as inhibition of virus-induced cytopathicity; format: functional, organism-based
In short: (§3)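 Cells were infected with 100 CCID50 of virus for 2 h, then residual virus was removed. Medium with graded compound concentrations was added and cultures were kept 3 days at 37 °C. Cytopathogenicity was scored microscopically. EC50 is the concentration reducing virus-induced cytopathogenicity by 50%.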

[19] = tested on: Mammalian orthoreovirus 1; test: Antiviral activity against Reovirus 1 infected in african green monkey Vero cells assessed as inhibition of virus-induced cytopathicity; format: functional, organism-based; in short: as §3
[20] = tested on: Sindbis virus; test: Antiviral activity against Sindbis virus infected in african green monkey Vero cells assessed as inhibition of virus-induced cytopathicity; format: functional, organism-based; in short: as §3
[21] = tested on: Coxsackievirus B4; test: Antiviral activity against Coxsackievirus B4 infected in african green monkey Vero cells assessed as inhibition of virus-induced cytopathicity; format: functional, organism-based; in short: as §3
[22] = tested on: Punta Toro virus; test: Antiviral activity against Punta Toro virus infected in african green monkey Vero cells assessed as inhibition of virus-induced cytopathicity; format: functional, organism-based; in short: as §3
[23] = tested on: Respiratory syncytial virus; test: Antiviral activity against Respiratory syncytial virus infected in human HeLa cells assessed as inhibition of virus-induced cytopathicity; format: functional, organism-based; in short: as §3
[24] = tested on: Vesicular stomatitis virus; test: Antiviral activity against Vesicular stomatitis virus infected in human HeLa cells assessed as inhibition of virus-induced cytopathicity; format: functional, organism-based; in short: as §2
[25] = tested on: Coxsackievirus B4; test: Antiviral activity against Coxsackievirus B4 infected in human HeLa cells assessed as inhibition of virus-induced cytopathicity; format: functional, organism-based; in short: as §3

Row | SMILES | IC50 [1] [µM] | IC50 [2] [µM] | IC50 [3] [µM] | IC50 [4] [µM] | IC50 [5] [µM] | IC50 [6] [µM] | IC50 [7] [µM] | IC50 [8] [µM] | IC50 [9] [µM] | Activity [10] | Activity [11] | Activity [12] | Activity [13] | Activity [14] | Activity [15] | Activity [16] | Activity [17] | Activity [18] | Activity [19] | Activity [20] | further results
1 | COC(=O)[C@H](C)NP(=O)(OCCCNC(=O)Cc1ccccc1Nc1c(Cl)cccc1Cl)Oc1ccc(Cl)cc1 (stereo not given in full) | 13 | 9.7 | 22 | 16 | 16 | 16 | 9 | 17 | 18 | inactive | inactive | inactive | inactive | inactive | inactive | inactive | inactive | inactive | inactive | inactive | Activity [21]: inactive; Activity [22]: inactive; Activity [23]: inactive; Activity [24]: inactive; Activity [25]: inactive
2 | COC(=O)[C@H](C)NP(=O)(OCCCNC(=O)C(C)c1ccc(CC(C)C)cc1)Oc1ccc(Cl)cc1 (stereo not given in full) | 64 | 48 | 90 | 15 | 13 | 21 | 14 | 19 | 21 | inactive | inactive | inactive | inactive | inactive | inactive | inactive | inactive | inactive | inactive | inactive | Activity [21]: inactive; Activity [22]: inactive; Activity [23]: inactive; Activity [24]: inactive; Activity [25]: inactive
3 | COC(=O)[C@H](C)NP(=O)(OCCCNC(=O)C(C)c1cccc(C(=O)c2ccccc2)c1)Oc1ccc(Cl)cc1 (stereo not given in full) | 44 | 40 | 40 | 19 | 14 | 17 | 14 | 18 | 30 | inactive | inactive | inactive | inactive | inactive | inactive | inactive | inactive | inactive | inactive | inactive | Activity [21]: inactive; Activity [22]: inactive; Activity [23]: inactive; Activity [24]: inactive; Activity [25]: inactive
4 | COC(=O)[C@H](C)NP(=O)(OCCCNC(=O)C(C)c1cccc(Oc2ccccc2)c1)Oc1ccc(Cl)cc1 (stereo not given in full) | 24 | 39 | 38 | 6 | 5 | 7 | 12 | 13 | 20 | inactive | inactive | inactive | inactive | inactive | inactive | inactive | inactive | inactive | inactive | inactive | Activity [21]: inactive; Activity [22]: inactive; Activity [23]: inactive; Activity [24]: inactive; Activity [25]: inactive

— ChEMBL document CHEMBL1152859, “The novel phosphoramidate derivatives of NSAID 3-hydroxypropylamides: synthesis, cytostatic and antiviral activity evaluations” (Eur J Med Chem, 2009)
